Results as given in ChEMBL document CHEMBL4118251 (J Med Chem, 2018).

Assays:
[1] = biological target: Glucagon-like peptide 1 receptor (Homo sapiens, UniProt P43220); experiment: Agonist activity at human GLP1R expressed in HEK293 cells assessed as cAMP accumulation after 30 mins by HTRF assay; format: functional, cell-based
[2] = biological target: Glucagon receptor (Homo sapiens, UniProt P47871); experiment: Agonist activity at human glucagon receptor expressed in HEK293 cells assessed as cAMP accumulation after 30 mins by HTRF assay; format: functional, cell-based
Sequence of Glucagon receptor (P47871 whole entry): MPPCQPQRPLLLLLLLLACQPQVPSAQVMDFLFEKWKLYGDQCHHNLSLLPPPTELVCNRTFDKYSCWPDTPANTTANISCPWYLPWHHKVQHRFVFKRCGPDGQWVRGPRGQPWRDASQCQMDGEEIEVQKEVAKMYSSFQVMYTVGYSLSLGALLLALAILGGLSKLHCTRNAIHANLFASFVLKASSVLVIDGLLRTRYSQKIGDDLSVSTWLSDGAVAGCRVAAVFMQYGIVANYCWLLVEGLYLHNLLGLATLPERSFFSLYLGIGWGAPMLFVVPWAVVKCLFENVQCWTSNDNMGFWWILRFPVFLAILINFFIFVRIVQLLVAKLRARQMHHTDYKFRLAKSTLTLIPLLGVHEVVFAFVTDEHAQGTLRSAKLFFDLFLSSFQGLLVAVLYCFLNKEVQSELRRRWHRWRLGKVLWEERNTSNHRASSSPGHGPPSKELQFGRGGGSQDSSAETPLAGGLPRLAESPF

[3] = biological target: T1, Gastric inhibitory polypeptide receptor (Homo sapiens, UniProt P48546); experiment: Agonist activity at human GIP receptor expressed in HEK293 cells assessed as cAMP accumulation after 30 mins by HTRF assay; format: functional, cell-based
T1 sequence (P48546 whole entry): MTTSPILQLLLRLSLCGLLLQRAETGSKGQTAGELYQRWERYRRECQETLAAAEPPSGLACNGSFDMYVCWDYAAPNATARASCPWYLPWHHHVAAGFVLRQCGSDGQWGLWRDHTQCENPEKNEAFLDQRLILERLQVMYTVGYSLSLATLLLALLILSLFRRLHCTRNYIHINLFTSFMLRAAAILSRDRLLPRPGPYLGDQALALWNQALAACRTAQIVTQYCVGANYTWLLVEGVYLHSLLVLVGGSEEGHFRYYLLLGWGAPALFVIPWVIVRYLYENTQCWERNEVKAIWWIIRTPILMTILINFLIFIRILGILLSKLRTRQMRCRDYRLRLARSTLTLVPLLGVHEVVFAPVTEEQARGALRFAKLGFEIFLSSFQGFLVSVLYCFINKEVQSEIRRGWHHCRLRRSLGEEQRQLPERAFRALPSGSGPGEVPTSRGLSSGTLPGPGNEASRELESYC

[4] = species: Homo sapiens; experiment: Selectivity ratio of EC50 for human GIP receptor expressed in HEK293 cells to EC50 for human GLP1R expressed in HEK293 cells; format: cell-based
Outline: (§1)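 HEK293 lines stably expressing human or monkey receptor were detached with accutase. Cells were resuspended at 400 000 cells/mL in HBSS/20 mM HEPES/0.1% BSA/2 mM IBMX and exposed to peptide for 30 min at room temperature. cAMP was read by HTRF (665/620 nm) after 1 h lysis.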

[5] = Agonist activity at monkey GIP receptor expressed in HEK293 cells assessed as cAMP accumulation after 30 mins by HTRF assay; format: cell-based, Macaca mulatta; outline: as §1
[6] = Agonist activity at monkey glucagon receptor expressed in HEK293 cells assessed as cAMP accumulation after 30 mins by HTRF assay; format: cell-based, Macaca mulatta; outline: as §1

Sequence of Glucagon-like peptide 1 receptor (P43220 whole entry): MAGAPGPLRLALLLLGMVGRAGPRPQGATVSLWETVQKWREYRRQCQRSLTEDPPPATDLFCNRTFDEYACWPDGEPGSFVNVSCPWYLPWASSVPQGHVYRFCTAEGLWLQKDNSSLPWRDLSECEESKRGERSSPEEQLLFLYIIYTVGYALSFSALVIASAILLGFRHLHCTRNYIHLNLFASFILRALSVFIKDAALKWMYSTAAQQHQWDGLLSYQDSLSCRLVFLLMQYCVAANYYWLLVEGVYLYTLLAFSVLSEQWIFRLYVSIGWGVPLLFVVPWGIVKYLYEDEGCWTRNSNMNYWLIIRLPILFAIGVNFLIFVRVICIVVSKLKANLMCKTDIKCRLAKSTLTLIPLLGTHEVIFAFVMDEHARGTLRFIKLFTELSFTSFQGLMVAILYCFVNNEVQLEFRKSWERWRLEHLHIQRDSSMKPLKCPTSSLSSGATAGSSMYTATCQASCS

Compound | EC50 [1] | EC50 [2] | EC50 [3] | Ratio EC50 [4] | EC50 ([5]; hek293) | EC50 ([6]; hek293) | EC50 ([5]; Macaca mulatta, HEK293, 0.5 h) | EC50 ([6]; Macaca mulatta, HEK293, 0.5 h)
CCCCCCCCCCCCCCCCC(=O)N[C@@H](CCC(=O)N[C@@H](CCC(=O)NCCCC[C@H](NC(=O)[C@H](CCC(N)=O)NC(=O)[C@H](CCCCN)NC(=O)[C@H](CO)NC(=O)[C@H](CC(C)C)NC(=O)[C@H](CC(=O)O)NC(=O)[C@H](CO)NC(=O)[C@@H](NC(=O)[C@H](Cc1ccccc1)NC(=O)[C@@H](NC(=O)CNC(=O)[C@H](CCC(N)=O)NC(=O)C(C)(C)NC(=O)[C@@H](N)Cc1cnc[nH]1)[C@@H](C)O)[C@@H](C)O)C(=O)N[C@@H](CC(=O)O)C(=O)N[C@@H](CCC(=O)O)C(=O)N[C@@H](CCC(N)=O)C(=O)N[C@@H](CCCNC(=N)N)C(=O)N[C@@H](C)C(=O)N[C@@H](CCCCN)C(=O)N[C@@H](CC(C)C)C(=O)N[C@@H](Cc1ccccc1)C(=O)N[C@H](C(=O)N[C@@H](CCC(=O)O)C(=O)N[C@@H](Cc1c[nH]c2ccccc12)C(=O)N[C@@H](CC(C)C)C(=O)N[C@@H](CCCCN)C(=O)N[C@@H](C)C(=O)NCC(=O)NCC(=O)N1CCC[C@H]1C(=O)N[C@@H](CO)C(=O)N[C@@H](CO)C(=O)NCC(=O)N[C@@H](C)C(=O)N1CCC[C@H]1C(=O)N1CCC[C@H]1C(=O)N1CCC[C@H]1C(=O)N[C@@H](CO)C(N)=O)[C@@H](C)CC)C(=O)O)C(=O)O | 0.0022 nM | 0.0044 nM | 0.224 nM | – | – | – | – | –
CCCCCCCCCCCCCCCCC(=O)N[C@@H](CCC(=O)N[C@@H](CCC(=O)NCCCC[C@H](NC(=O)[C@H](CCC(N)=O)NC(=O)[C@H](CCCCN)NC(=O)[C@H](CO)NC(=O)[C@H](CC(C)C)NC(=O)[C@H](CC(=O)O)NC(=O)[C@H](CO)NC(=O)[C@@H](NC(=O)[C@H](Cc1ccccc1)NC(=O)[C@@H](NC(=O)CNC(=O)[C@H](CCC(N)=O)NC(=O)C(C)(C)NC(=O)[C@@H](N)Cc1cnc[nH]1)[C@@H](C)O)[C@@H](C)O)C(=O)N[C@@H](CC(=O)O)C(=O)N[C@@H](CCC(=O)O)C(=O)N[C@@H](CCC(N)=O)C(=O)N[C@@H](CCCNC(=N)N)C(=O)N[C@@H](C)C(=O)N[C@@H](CCCCN)C(=O)N[C@@H](CC(C)C)C(=O)N[C@@H](Cc1ccccc1)C(=O)N[C@H](C(=O)N[C@@H](CCC(=O)O)C(=O)N[C@@H](Cc1c[nH]c2ccccc12)C(=O)N[C@@H](CC(C)C)C(=O)N[C@H](C(=O)N[C@@H](C)C(=O)NCC(=O)NCC(=O)N1CCC[C@H]1C(=O)N[C@@H](CO)C(=O)N[C@@H](CO)C(=O)NCC(=O)N[C@@H](C)C(=O)N1CCC[C@H]1C(=O)N1CCC[C@H]1C(=O)N1CCC[C@H]1C(=O)N[C@@H](CO)C(N)=O)[C@@H](C)CC)[C@@H](C)CC)C(=O)O)C(=O)O | 0.0053 nM | 0.0025 nM | 0.0582 nM | – | – | – | – | –
CCCCCCCCCCCCCCCCC(=O)N[C@@H](CCC(=O)N[C@@H](CCC(=O)NCCCC[C@H](NC(=O)[C@H](CCC(N)=O)NC(=O)[C@H](CCCCN)NC(=O)[C@H](CO)NC(=O)[C@H](CC(C)C)NC(=O)[C@H](CC(=O)O)NC(=O)[C@H](CO)NC(=O)[C@@H](NC(=O)[C@H](Cc1ccccc1)NC(=O)[C@@H](NC(=O)CNC(=O)[C@H](CCC(N)=O)NC(=O)C(C)(C)NC(=O)[C@@H](N)Cc1cnc[nH]1)[C@@H](C)O)[C@@H](C)O)C(=O)N[C@@H](CC(=O)O)C(=O)N[C@@H](CCC(=O)O)C(=O)N[C@@H](CCC(N)=O)C(=O)N[C@@H](CCCNC(=N)N)C(=O)N[C@@H](C)C(=O)N[C@@H](CCCCN)C(=O)N[C@@H](CC(C)C)C(=O)N[C@@H](Cc1ccccc1)C(=O)N[C@H](C(=O)N[C@@H](CCC(=O)O)C(=O)N[C@@H](Cc1c[nH]c2ccccc12)C(=O)N[C@@H](CC(C)C)C(=O)N[C@@H](CC(C)C)C(=O)N[C@@H](C)C(=O)NCC(=O)NCC(=O)N1CCC[C@H]1C(=O)N[C@@H](CO)C(=O)N[C@@H](CO)C(=O)NCC(=O)N[C@@H](C)C(=O)N1CCC[C@H]1C(=O)N1CCC[C@H]1C(=O)N1CCC[C@H]1C(=O)N[C@@H](CO)C(N)=O)[C@@H](C)CC)C(=O)O)C(=O)O | 0.0048 nM | 0.0016 nM | 0.189 nM | – | – | – | – | –
CCCCCCCCCCCCCCCCC(=O)N[C@@H](CCC(=O)NCCCC[C@H](NC(=O)[C@H](CCC(N)=O)NC(=O)[C@H](CCCCN)NC(=O)[C@H](CO)NC(=O)[C@H](CC(C)C)NC(=O)[C@H](CC(=O)O)NC(=O)[C@H](CO)NC(=O)[C@@H](NC(=O)[C@H](Cc1ccccc1)NC(=O)[C@@H](NC(=O)CNC(=O)[C@H](CCC(N)=O)NC(=O)C(C)(C)NC(=O)[C@@H](N)Cc1cnc[nH]1)[C@@H](C)O)[C@@H](C)O)C(=O)N[C@@H](CC(=O)O)C(=O)N[C@@H](CCC(=O)O)C(=O)N[C@@H](CCC(N)=O)C(=O)N[C@@H](CCCNC(=N)N)C(=O)N[C@@H](C)C(=O)N[C@@H](CCCCN)C(=O)N[C@@H](CC(C)C)C(=O)N[C@@H](Cc1ccccc1)C(=O)N[C@H](C(=O)N[C@@H](CCC(=O)O)C(=O)N[C@@H](Cc1c[nH]c2ccccc12)C(=O)N[C@@H](CC(C)C)C(=O)NC(C)(C)C(=O)N[C@@H](C)C(=O)NCC(=O)NCC(=O)N1CCC[C@H]1C(=O)N[C@@H](CO)C(=O)N[C@@H](CO)C(=O)NCC(=O)N[C@@H](C)C(=O)N1CCC[C@H]1C(=O)N1CCC[C@H]1C(=O)N1CCC[C@H]1C(=O)N[C@@H](CO)C(N)=O)[C@@H](C)CC)C(=O)O | 0.0064 nM | 0.0154 nM | 1.16 nM | 181 | – | – | – | –
CCCCCCCCCCCCCCCCCCC(=O)N[C@@H](CCC(=O)NCCCC[C@H](NC(=O)[C@H](CCC(N)=O)NC(=O)[C@H](CCCCN)NC(=O)[C@H](CO)NC(=O)[C@H](CC(C)C)NC(=O)[C@H](CC(=O)O)NC(=O)[C@H](CO)NC(=O)[C@@H](NC(=O)[C@H](Cc1ccccc1)NC(=O)[C@@H](NC(=O)CNC(=O)[C@H](CCC(N)=O)NC(=O)C(C)(C)NC(=O)[C@@H](N)Cc1cnc[nH]1)[C@@H](C)O)[C@@H](C)O)C(=O)N[C@@H](CC(=O)O)C(=O)N[C@@H](CCC(=O)O)C(=O)N[C@@H](CCC(N)=O)C(=O)N[C@@H](CCCNC(=N)N)C(=O)N[C@@H](C)C(=O)N[C@@H](CCCCN)C(=O)N[C@@H](CC(C)C)C(=O)N[C@@H](Cc1ccccc1)C(=O)N[C@H](C(=O)N[C@@H](CCC(=O)O)C(=O)N[C@@H](Cc1c[nH]c2ccccc12)C(=O)N[C@@H](CC(C)C)C(=O)N[C@@H](CCCCN)C(=O)N[C@@H](C)C(=O)NCC(=O)NCC(=O)N1CCC[C@H]1C(=O)N[C@@H](CO)C(=O)N[C@@H](CO)C(=O)NCC(=O)N[C@@H](C)C(=O)N1CCC[C@H]1C(=O)N1CCC[C@H]1C(=O)N1CCC[C@H]1C(=O)N[C@@H](CO)C(N)=O)[C@@H](C)CC)C(=O)O | 0.0025 nM | 0.0019 nM | 0.0397 nM | – | – | – | – | –
GLUCAGON | – | – | – | – | > 100000 nM | 0.0015 nM | – | –
CC[C@H](C)[C@H](NC(=O)[C@H](Cc1ccccc1)NC(=O)[C@H](CCC(=O)O)NC(=O)[C@H](CCCCN)NC(=O)[C@H](C)NC(=O)[C@H](C)NC(=O)[C@H](CCC(N)=O)NC(=O)CNC(=O)[C@H](CCC(=O)O)NC(=O)[C@H](CC(C)C)NC(=O)[C@H](Cc1ccc(O)cc1)NC(=O)[C@H](CO)NC(=O)[C@H](CO)NC(=O)[C@@H](NC(=O)[C@H](CC(=O)O)NC(=O)[C@H](CO)NC(=O)[C@@H](NC(=O)[C@H](Cc1ccccc1)NC(=O)[C@@H](NC(=O)CNC(=O)[C@H](CCC(=O)O)NC(=O)[C@H](C)NC(=O)[C@@H](N)Cc1cnc[nH]1)[C@@H](C)O)[C@@H](C)O)C(C)C)C(=O)N[C@@H](C)C(=O)N[C@@H](Cc1c[nH]c2ccccc12)C(=O)N[C@@H](CC(C)C)C(=O)N[C@H](C(=O)N[C@@H](CCCCN)C(=O)NCC(=O)N[C@@H](CCCNC(=N)N)C(=O)O)C(C)C | – | – | > 100000 nM | – | – | – | > 100000 nM | > 100000 nM
CCCCCCCCCCCCCCCCC(=O)N[C@@H](CCC(=O)NCCCC[C@H](NC(=O)[C@H](CCC(N)=O)NC(=O)[C@H](CCCCN)NC(=O)[C@H](CO)NC(=O)[C@H](CC(C)C)NC(=O)[C@H](CC(=O)O)NC(=O)[C@H](CO)NC(=O)[C@@H](NC(=O)[C@H](Cc1ccccc1)NC(=O)[C@@H](NC(=O)CNC(=O)[C@H](CCC(N)=O)NC(=O)[C@H](CO)NC(=O)[C@@H](N)Cc1cnc[nH]1)[C@@H](C)O)[C@@H](C)O)C(=O)N[C@@H](CC(=O)O)C(=O)N[C@@H](CO)C(=O)N[C@@H](CCCNC(=N)N)C(=O)N[C@@H](CCCNC(=N)N)C(=O)N[C@@H](C)C(=O)N[C@@H](CCC(N)=O)C(=O)N[C@@H](CC(=O)O)C(=O)N[C@@H](Cc1ccccc1)C(=O)N[C@H](C(=O)N[C@@H](CCC(=O)O)C(=O)N[C@@H](Cc1c[nH]c2ccccc12)C(=O)N[C@@H](CC(C)C)C(=O)N[C@@H](CCCCN)C(=O)N[C@@H](CC(N)=O)C(=O)NCC(=O)NCC(=O)N1CCC[C@H]1C(=O)N[C@@H](CO)C(=O)N[C@@H](CO)C(=O)NCC(=O)N[C@@H](C)C(=O)N1CCC[C@H]1C(=O)N1CCC[C@H]1C(=O)N1CCC[C@H]1C(=O)N[C@@H](CO)C(=O)O)[C@@H](C)CC)C(=O)O | 0.0039 nM | 0.0007 nM | 1.21 nM | – | – | – | – | –
